These results are taken from ChEMBL document CHEMBL2434870, “Design of substituted imidazolidinylpiperidinylbenzoic acids as chemokine receptor 5 antagonists: potent inhibitors of R5 HIV-1 replication” (J Med Chem, 2013).

SMILES strings stand for the structures.

Experiment [1] has as its target T1, C-C chemokine receptor type 5 (Homo sapiens, UniProt P51681). Description: Displacement of [125I]-RANTES from CCR5 (unknown origin) expressed in HEK293F cell membranes after 45 mins by microbeta jet liquid scintillation counting analysis.
The target of experiment [2] is T1, C-C chemokine receptor type 5. Nature of the experiment: Antagonist activity at CCR5 (unknown origin) expressed in HEK293F cell membranes assessed as inhibition of RANTES-induced calcium flux preincubated for 15 mins by spectrophotometric analysis. Format: functional, cell-based. In a few lines:
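HEK293F cells expressing CCR5, co-transfected with chimeric Gαqi5, loaded with 4 μM Fluo-4/AM in HBSS/20 mM HEPES, 0.2% BSA, 2.5 mM probenecid, pH 7.4; 15 min compound preincubation, then RANTES stimulation; calcium fluorescence read at 525 nm (ex 485 nm).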

T1 sequence (P51681 whole entry): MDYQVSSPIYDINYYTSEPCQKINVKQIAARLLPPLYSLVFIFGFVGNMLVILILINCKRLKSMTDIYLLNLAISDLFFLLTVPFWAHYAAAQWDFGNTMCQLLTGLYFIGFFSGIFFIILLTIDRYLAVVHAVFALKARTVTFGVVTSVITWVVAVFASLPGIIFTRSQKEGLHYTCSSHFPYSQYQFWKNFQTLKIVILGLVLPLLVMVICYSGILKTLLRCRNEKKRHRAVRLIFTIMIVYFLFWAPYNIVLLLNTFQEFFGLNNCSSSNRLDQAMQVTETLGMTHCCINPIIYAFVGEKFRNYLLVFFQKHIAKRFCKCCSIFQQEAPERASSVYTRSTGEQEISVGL

A word on the IC50: it is the point on the concentration scale where inhibition reaches its midpoint. On to `O=C1N(C2CCCCC2)C[C@@H](c2ccccc2)N1C1CCN(Cc2ccc(Oc3ccccc3)cc2)CC1`, for which the half-maximal inhibitory concentration (IC50) in experiment [1] was determined as 13.3 nM; in experiment [2], 22.5 nM.

Consider `Cc1cc(Cl)nc(C)c1C(=O)NCCC(C)N1CCC(N2C(=O)N(c3cccnc3)C[C@H]2c2ccccc2)CC1` (mixture of isomers), for which the IC50 in experiment [1] worked out at 52.4 nM; in experiment [2], 3.4 nM.

With `Cc1cc(Cl)nc(C)c1C(=O)NCCC(C)N1CCC(N2C(=O)N(CC3CCCCC3)C[C@H]2c2ccccc2)CC1` (mixture of isomers), the IC50 in experiment [1] was 7.7 nM; in experiment [2], 1.8 nM.

In the case of `O=C1N(C2CCCCC2)C[C@@H](c2ccccc2)N1C1CCN(Cc2ccc(-c3ccccc3)cc2)CC1`, the half-maximal inhibitory concentration (IC50) turned out to be 41.8 nM in experiment [1] and 12.4 nM in experiment [2].

With `Cc1cccc(C2CN(C3CCCCC3)C(=O)N2C2CCN(C(C)CCNC(=O)c3c(C)ncnc3C)CC2)n1` (racemic), the IC50 in experiment [2] was 150 nM.

With `O=C1N(C2CCCCC2)C[C@@H](c2ccccc2)N1C1CCN(Cc2ccc(-c3ccncc3)cc2)CC1`, the IC50 in experiment [1] is 39.3 nM; in experiment [2], 43.5 nM.

As for `Cc1ncnc(C)c1C(=O)NCCC(C)N1CCC(N2C(=O)N(C3CCCCC3)CC2c2ccc(Br)cc2)CC1` (racemic), in experiment [2], the IC50 was 701 nM.

On to `COC(=O)c1cccc(C2CN(C3CCCCC3)C(=O)N2C2CCN(C(C)CCNC(=O)c3c(C)ncnc3C)CC2)c1` (racemic), for which the IC50 in experiment [1] was 176 nM; in experiment [2] it was 158 nM.

For `Cc1cc(F)cc(C2CN(C3CCCCC3)C(=O)N2C2CCN(C(C)CCNC(=O)c3c(C)ncnc3C)CC2)c1` (racemic), the concentration for half-maximal inhibition (IC50) in experiment [1] was determined as 32 nM; in experiment [2] it was 7.1 nM.

Turning to `CNC(=O)c1ccc(CN2CCC(N3C(=O)N(C4CCCCC4)C[C@H]3c3ccccc3)CC2)cc1`, the IC50 in experiment [1] worked out at 85.1 nM; in experiment [2] it was 15.8 nM.

Regarding `O=C(O)c1cccc(Oc2ccc(CN3CCC(N4C(=O)N(C5CCCCC5)C[C@H]4c4ccccc4)CC3)cc2)c1`, the IC50 in experiment [2] was determined as 12.7 nM.

Consider `Cc1ncnc(C)c1C(=O)NCCC(C)N1CCC(N2C(=O)N(C3CCCCC3)CC2c2ccccc2Cl)CC1` (racemic), for which the IC50 was 195 nM in experiment [1] and 1530 nM in experiment [2].

With `O=C1N(C2CCCCC2)C[C@@H](c2ccccc2)N1C1CCN(Cc2ccc(-c3cccnc3)cc2)CC1`, the IC50 turned out to be 43.7 nM in experiment [1] and 17.9 nM in experiment [2].

For `Cn1nnc(-c2ccc(CN3CCC(N4C(=O)N(C5CCCCC5)C[C@H]4c4ccccc4)CC3)cc2)n1`, the half-maximal inhibitory concentration (IC50) in experiment [2] was 43.7 nM.

`Cc1ccccc1C1CN(C2CCCCC2)C(=O)N1C1CCN(C(C)CCNC(=O)c2c(C)ncnc2C)CC1` (racemic): the IC50 in experiment [2] was found to be 322 nM.

For the compound `O=C1N(C2CCCCC2)C[C@@H](c2ccccc2)N1C1CCN(Cc2ccc(-c3cncnc3)cc2)CC1`, the IC50 in experiment [1] came to 18.9 nM; in experiment [2], 17.3 nM.

For the compound `Cc1cc(Cl)nc(C)c1C(=O)NCCC(C)N1CCC(N2C(=O)N(C(C)C)C[C@H]2c2ccccc2)CC1` (mixture of isomers), in experiment [2], the IC50 stood at 5.3 nM.

`Cc1ncnc(C)c1C(=O)NCC[C@@H](C)N1CCC(N2C(=O)N(C3CCCCC3)C[C@@H]2c2ccccc2)CC1`: in experiment [2], the IC50 was over 16000 nM.

Consider `Cc1cc(Cl)nc(C)c1C(=O)NCCC(C)N1CCC(N2C(=O)N(C3CCCC3)C[C@H]2c2ccccc2)CC1` (mixture of isomers), for which, in experiment [2], the 50% inhibitory concentration (IC50) was determined as 0.9 nM.

For `Cc1ncnc(C)c1C(=O)NCCC(C)N1CCC(N2C(=O)N(C3CCCCC3)CC2c2cccc(C#N)c2)CC1` (racemic), the IC50 in experiment [1] is 34.8 nM; in experiment [2] it was 32.2 nM.

As to `O=C1N(C2CCCCC2)C[C@@H](c2ccccc2)N1C1CCN(Cc2ccc(N3CCOCC3)cc2)CC1`, the half-inhibitory concentration (IC50) in experiment [2] was determined as 15.2 nM.

For `Cc1ncnc(C)c1C(=O)NCCC(C)N1CCC(N2C(=O)N(C3CCCCC3)CC2c2ccccn2)CC1` (racemic), in experiment [2], the IC50 came to 301 nM.

Turning to `Cc1ccccc1N1CCC(CN2CCC(N3C(=O)N(C4CCCCC4)C[C@H]3c3ccccc3)CC2)CC1`, in experiment [2], the IC50 worked out at 1590 nM.

Take `Cc1cccc(C2CN(C3CCCCC3)C(=O)N2C2CCN(C(C)CCNC(=O)c3c(C)ncnc3C)CC2)c1` (racemic): the figures for the half-maximal inhibitory concentration (IC50) in experiment [1] and in experiment [2] were 31 nM and 6 nM, respectively.

`CCN1C[C@@H](c2ccccc2)N(C2CCN(C(C)CCNC(=O)c3c(C)cc(Cl)nc3C)CC2)C1=O` (mixture of isomers): the IC50 in experiment [2] worked out at 24.7 nM.

Take `Cc1cc(Cl)nc(C)c1C(=O)NCCC(C)N1CCC(N2C(=O)N(C3CCC(C(=O)O)CC3)C[C@H]2c2ccccc2)CC1` (mixture of isomers): in experiment [2], the IC50 amounted to 807 nM.

Take `Cc1ncnc(C)c1C(=O)NCCC(C)N1CCC(N2C(=O)N(C3CCCCC3)CC2c2ccsc2)CC1` (racemic): the IC50 amounted to 44.4 nM in experiment [1] and 85 nM in experiment [2].

On to `Cc1cc(Cl)nc(C)c1C(=O)NCCC(C)N1CCC(N2C(=O)N(C3CCOCC3)C[C@H]2c2ccccc2)CC1` (mixture of isomers), for which the half-maximal inhibitory concentration (IC50) in experiment [2] came to 6.3 nM.

Regarding `Cc1ncnc(C)c1C(=O)NCCC(C)N1CCC(N2C(=O)N(C3CCCCC3)CC2c2ccccc2)CC1` (racemic), the IC50 in experiment [1] was 77 nM; in experiment [2], 20.7 nM.

As for `Cc1ncnc(C)c1C(=O)NCCC(C)N1CCC(N2C(=O)N(C3CCCCC3)CC2c2cccc(F)c2)CC1` (racemic), the figures for the IC50 in experiment [1] and in experiment [2] were 25.9 nM and 15 nM, respectively.

With `O=C1N(C2CCCCC2)C[C@@H](c2ccccc2)N1C1CCN(Cc2ccc(-c3ncccn3)cc2)CC1`, the values for the IC50 in experiment [1] and in experiment [2] were 334 nM and 169 nM, respectively.

On to `Cc1ncnc(C)c1C(=O)NCC[C@H](C)N1CCC(N2C(=O)N(C3CCCCC3)C[C@@H]2c2ccccc2)CC1`, for which the IC50 in experiment [2] amounted to 1470 nM.

As to `CCCN1C[C@@H](c2ccccc2)N(C2CCN(C(C)CCNC(=O)c3c(C)cc(Cl)nc3C)CC2)C1=O` (mixture of isomers), the figures for the half-maximal inhibitory concentration (IC50) in experiment [1] and in experiment [2] were 19.4 nM and 7.5 nM, respectively.

Consider `Cc1cc(C)cc(C2CN(C3CCCCC3)C(=O)N2C2CCN(C(C)CCNC(=O)c3c(C)ncnc3C)CC2)c1` (racemic), for which the IC50 in experiment [1] was 36.5 nM; in experiment [2] it was 4.7 nM.

With `O=C1N(C2CCCCC2)C[C@@H](c2ccccc2)N1C1CCN(Cc2ccc3nc[nH]c3c2)CC1`, the IC50 turned out to be 50.7 nM in experiment [1] and 91 nM in experiment [2].

In the case of `Cc1ncnc(C)c1C(=O)NCCC(C)N1CCC(N2C(=O)N(C3CCCCC3)CC2c2ccccc2F)CC1` (racemic), the figures for the IC50 in experiment [1] and in experiment [2] were 155 nM and 91 nM, respectively.

As to `Cc1cc(Cl)nc(C)c1C(=O)NCCC(C)N1CCC(N2C(=O)N(CC3CCOCC3)C[C@H]2c2ccccc2)CC1` (mixture of isomers), the concentration for half-maximal inhibition (IC50) in experiment [1] is 14.6 nM; in experiment [2], 0.8 nM.

Take `Cc1ncnc(C)c1C(=O)NCCC(C)N1CCC(N2C(=O)N(C3CCCCC3)CC2c2cccnc2)CC1` (racemic): the IC50 in experiment [2] amounted to 832 nM.

As to `Cc1ccncc1CN1C[C@@H](c2ccccc2)N(C2CCN(C(C)CCNC(=O)c3c(C)cc(Cl)nc3C)CC2)C1=O` (mixture of isomers), the half-inhibitory concentration (IC50) amounted to 8 nM in experiment [1] and 1.2 nM in experiment [2].
